Source: PubChem BioAssay (Broad Institute)
DENV2 CPE: protects cells from dengue virus 2 cytopathic effect; DENV2-infected cells, cytopathic effect rescue, plate reader; actives 1.7% (n = 350,000); CPE inhibition, % at 9.99 µM; in the data active = CPE inhibition above about 20%, passing the limit was not always enough; inconclusive = no clear call, values can overlap the other calls; tested in BHK-21 cells
Statin myotox sup: protects C2C12 myotubes from simvastatin toxicity; ATP luminescence, 48 h; scaled: DMSO 0, geranylgeraniol control 100; rescue of ATP level, % at 7.49 µM; actives 0.78% (n = 330,000); AID 602340;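 active = mean ATP rescue above about 67%, or every replicate alone reaching that limit, limit read from the data, passing the limit was not always enough; inconclusive = no clear call, values can overlap the other calls; inactive = mean under the limit and some replicate under it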;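 note: myotubes were challenged with 10 µM simvastatin during compound exposure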
Xi reactivation: activators of X-chromosome reactivation in mouse fibroblasts | XiGFP mouse fibroblasts, % GFP-positive cells imaging, 3 d; cells co-treated with 5-aza-dC sensitizer; scaled so ellipticine positive control = 100% | activation, % at 7.58 µM | actives 0.055% (n = 360,000) | AID 743238;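 active = mean normalized replicate activation at least 10% and every replicate at or above 10%; inconclusive = only one of the two criteria met; inactive = mean below 10% and not all replicates reach 10%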
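System: XiGFP fibroblasts, SV40-immortalized. Medium: DMEM plus 5-aza-dC sensitizer. Doses: single point. Timing: 3 d treatment, 15 min room-temperature fixation. Control set: ellipticine 6 µM.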
Cneo AK release: causes C. neoformans cell lysis; lysis activity, % at 15 µM; actives 0.2% (n = 360,000); adenylate kinase release luminescence, 4 h; normalised: neutral wells 0, clomiphene wells 100;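 active = mean lysis activity across replicates of at least 80%, whatever share of replicates individually reach that level; inactive = mean lysis activity below 80%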
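Assay system: log-phase C. neoformans yeast / Quantity: yeast cell density of 5 × 10^6 cells/mL / Medium: fresh YPD growth medium / Compound: single dose / Timing: static 4 h at 37 °C with compound, 1 h detection / Measured by: adenylate kinase release luminescence / Read-out: lysis from increased AK signal / Benchmarks: Clomiphene as positive lysis control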
Numbers stand for hits; – = inactive; ? = inconclusive; · = no result given; ! = repeats disagree. Most compounds without a hit are left out; they make up all but 2.1% or so of the library.

SMILES | DENV2 CPE | Statin myotox sup | Xi reactivation | Cneo AK release
COc1ccc(C)cc1NC(=O)C(c1ccccc1)N1CCN(CC(=O)N2CCOCC2)CC1 (stereo unspecified) | 28.0 | – | – | –
COCC(=O)Nc1ccc2c(c1)[C@H]1C[C@@H](CC(=O)O)O[C@H](CO)[C@H]1O2 | – | · | – | ·
O=[N+]([O-])c1ccc(C2=NN(c3ccccc3)C(c3ccco3)C2)cc1 (stereo unspecified) | – | · | 86.0 | ·
C[C@H](CO)N1C[C@H](C)[C@H](CN(C)C(=O)Cc2ccncc2)Oc2ncc(C3=CCCCC3)cc2C1=O | – | – | – | –
C[C@@H]1CCCCO[C@H](CN(C)S(=O)(=O)c2ccc(F)cc2)[C@@H](C)CN([C@@H](C)CO)C(=O)c2cc(NC(=O)Nc3ccc4c(c3)OCO4)ccc2O1 | – | · | – | –
Cc1cccc(Cn2c(N3CCN(C)CC3)nc3c2c(=O)[nH]c(=O)n3C)c1 | – | – | – | –
OC[C@@H]1[C@H](c2ccccc2)C2(CN(Cc3nccs3)C2)N1CCC(F)(F)F | 25.5 | · | – | ·
CCC(=O)N1CC[C@@H]2[C@@H](CO)Nc3ccc(C#Cc4cccnc4)cc3[C@@H]21 | – | – | – | –
O=C(CCCCC(=O)NN=Cc1ccccc1O)NN=Cc1ccccc1O | – | 105.7 | – | –
O=C(Nc1ccccc1)N1CCCCN2[C@H](CO)[C@H](c3ccc(Br)cc3)[C@@H]2C1 | 28 | – | – | –
COc1ccc(S(=O)(=O)Nc2ccc3c(c2)C(=O)N([C@@H](C)CO)C[C@H](C)[C@@H](CN(C)S(=O)(=O)c2ccc(F)cc2)OCCCC[C@@H](C)O3)cc1 | – | – | – | –
Cc1cc(Cl)ccc1OCC(=O)Nc1ccccc1C(=O)N1CCOCC1 | – | – | – | –
COc1cccc(CN(C)C(=O)CN2C(=O)NC3(CCCc4ccccc43)C2=O)c1 (stereo unspecified) | 73 | – | – | –
C[C@H](CO)N1C[C@H](C)[C@@H](CN(C)Cc2ccc3c(c2)OCO3)Oc2c(NC(=O)C3CCCCC3)cccc2C1=O | 122.4! | – | – | –
COc1ccc2c(c1)c1nnc(SCC(=O)Nc3ccccc3F)nc1n2C | 51 | – | – | –
CNC[C@H]1Oc2ccc(NS(=O)(=O)c3ccc(Cl)cc3)cc2CC(=O)N([C@@H](C)CO)C[C@@H]1C | 27.1 | – | – | –
C[C@@H]1CN([C@H](C)CO)C(=O)c2cc(NS(=O)(=O)c3ccccc3)ccc2O[C@@H](C)CCCCO[C@H]1CN(C)Cc1ccncc1 | – | · | – | –
COc1ccccc1-c1ccccc1[C@H]1[C@H](C#N)N(C(=O)C2CCC2)[C@H]1CO | 50.0 | · | – | ·
O=C(Cc1ccccc1)N1CC2(C1)[C@H](c1ccccc1)[C@@H](CO)N2S(=O)(=O)Cc1ccccc1 | 33 | · | – | ·
COc1ccccc1NC(=O)N1CCN(c2ccccn2)CC1 | 31.4 | – | – | –
O=C(CN1C(=O)NC(CCc2ccccc2)C1=O)Nc1ccc(F)c(F)c1F (stereo unspecified) | – | – | – | –
CN(C)C(=O)c1cccc(-c2ccccc2[C@H]2[C@@H](C#N)N(C(=O)C3CC3)[C@H]2CO)c1 | 43 | · | – | ·
COc1ccc(NC(=O)Nc2cccc3c2O[C@@H](CN(C)C(=O)Nc2ccc(C(F)(F)F)cc2)[C@@H](C)CN([C@H](C)CO)C3=O)cc1 | – | – | – | –
CO[C@H]1CN(C)C(=O)c2cc(NC(=O)Nc3cccc(Cl)c3)ccc2OC[C@H](C)N(C)C[C@@H]1C | ? | – | – | –
C[C@@H]1CN([C@H](C)CO)C(=O)c2cc(C3=CCCCC3)cnc2O[C@@H]1CN(C)C(=O)c1ccccn1 | – | 106.0 | – | –
SMILES | DENV2 CPE | Statin myotox sup | Xi reactivation | Cneo AK release
CCOC(=O)N1CCN(C(=O)c2ccc3c(=O)n(CCc4ccccc4)c(=O)[nH]c3c2)CC1 | · | 176.9 | · | –
CC(C)NC(=O)N(C)C[C@@H]1OCc2cn(nn2)CCCC(=O)N([C@@H](C)CO)C[C@@H]1C | · | – | – | ·
C[C@@H]1CN(C)C(=O)Cc2cc(N)ccc2O[C@H]1CN(C)S(C)(=O)=O | · | · | – | ·
O=C(Cc1cccc(C(F)(F)F)c1)Nc1cccc(S(=O)(=O)N2CCCC2)c1 | – | – | – | –
C[C@@H]1CN([C@H](C)CO)C(=O)c2cc(NC(=O)NC3CCCCC3)ccc2O[C@@H](C)CCCCO[C@@H]1CN(C)C(=O)Nc1ccc(F)cc1 | – | · | – | ·
Cc1noc(C)c1NC(=O)N(C)C[C@@H]1Oc2c(NS(=O)(=O)c3ccccc3)cccc2C(=O)N([C@@H](C)CO)C[C@@H]1C | 124.6 | – | – | –
C[C@H]1CN([C@@H](C)CO)C(=O)c2cccc(NC(=O)C3CCCCC3)c2O[C@@H]1CN(C)Cc1ccc2c(c1)OCO2 | · | – | – | ·
C[C@@H]1CN(C)C(=O)c2cccc(NS(C)(=O)=O)c2O[C@H]1CN(C)S(C)(=O)=O | · | · | – | ·
O=C(O)c1ccccc1C(=O)N1CCN(c2cccc(Cl)c2)CC1 | · | 84.3 | · | –
